# Screening data (PubChem)
# Cneo AK release = Cryptococcus neoformans cell lysis inducers, primary screen, AK release luminescence, single concentration; actives 0.2% (n = 360,000); AID 651654, 2012; C. neoformans lysis, adenylate kinase release luminescence, 4 h; normalised: neutral wells 0, clomiphene wells 100; lysis activity, % at 15 µM;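 active = mean lysis activity across replicates of at least 80%, whatever share of replicates individually reach that level; inactive = mean lysis activity below 80%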
#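 Material: C. neoformans cells | Amount: Yeast cell density of 5 × 10^6 cells/mL | Medium: Fresh YPD growth medium | Dosing: Single dose | Times: Static 4 h at 37 °C with compound, 1 h detection | Detection: AK luminescence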
# miR-122 sensor = miR-122 Renilla sensor signal increase in Huh7, primary screen, miR-122 inhibitor project, cell-based, single point, plate reader; Huh7 miR-122 Renilla luciferase sensor, 48 h; neutral wells = 0, positive control = 100; activation (reporter increase), % at 12.5 µM; actives 0.3% (n = 340,000); AID 602342, 2012;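 active = mean replicate activation score at least 90 and every replicate individually at or above 90; inconclusive = only one of the two criteria met; inactive = neither criterion met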;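 also: higher luciferase means less miR-122 activity so hits act as miR-122 inhibitors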
# E-sel inducer = E-selectin induction in HUVECs, primary screen, imaging, HUVEC, immunofluorescence imaging, single point; P16581; normalized: neutral wells 0, TNF-alpha wells 100; activation, % at 7.58 µM; actives 0.37% (n = 260,000);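 active = mean E-selectin-positive cell signal at least 10% of the positive control, reached in at least 60% of replicates, without over 20% cell loss; inconclusive = no rule given, readout overlaps actives, possibly toxicity-flagged; inactive = the rest, including those meeting only one limit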
# Target sequence (P16581 whole entry, looked up): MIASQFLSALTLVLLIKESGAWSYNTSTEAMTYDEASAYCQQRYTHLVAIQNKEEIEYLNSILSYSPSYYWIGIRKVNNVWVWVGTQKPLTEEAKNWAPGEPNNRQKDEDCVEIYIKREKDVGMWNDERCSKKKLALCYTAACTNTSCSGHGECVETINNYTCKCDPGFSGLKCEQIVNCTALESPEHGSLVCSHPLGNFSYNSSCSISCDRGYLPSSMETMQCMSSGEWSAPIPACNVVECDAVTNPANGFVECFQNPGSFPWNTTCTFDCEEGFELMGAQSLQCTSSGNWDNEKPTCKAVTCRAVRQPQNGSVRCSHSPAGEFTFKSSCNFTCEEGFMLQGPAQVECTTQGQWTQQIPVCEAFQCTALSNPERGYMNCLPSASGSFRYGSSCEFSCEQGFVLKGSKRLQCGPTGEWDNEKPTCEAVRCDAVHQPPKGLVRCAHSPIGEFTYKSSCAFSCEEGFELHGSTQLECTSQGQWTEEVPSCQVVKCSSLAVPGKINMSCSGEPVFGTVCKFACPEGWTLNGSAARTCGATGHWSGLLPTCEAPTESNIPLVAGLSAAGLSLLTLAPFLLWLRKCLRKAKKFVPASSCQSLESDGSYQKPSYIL
#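 material = human umbilical vein endothelial cells (HUVEC), E-selectin induction | quantity = 3,000 cells/well | medium = EGM-2 growth medium on 0.1% gelatin-coated wells | technique = immunofluorescence imaging | read-out basis = % PE-positive cells | control set = TNF-alpha positive control, DMSO neutral control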
# DENV2 CPE rescue = inhibitors of DENV2 cytopathic effect, primary screen, cell-based, plate reader, single concentration | DENV2-infected cells, cytopathic effect rescue | CPE inhibition, % at 9.99 µM | actives 1.7% (n = 350,000) | AID 651640, 2012; in the data active = CPE inhibition above about 20%, passing the limit was not always enough; inconclusive = no clear call, values can overlap the other calls; tested in BHK-21 cells
# Ecoli rRNA inh = reduced GFP signal of wild-type E. coli, primary screen, bacterial rRNA inhibitor project, GFP/RFP fluorescence, OD600, single point | GFP signal change (wild-type ribosome), % (no concentration beside the values) | AID 720706, 2013 | actives 1.6% (n = 350,000) | E. coli WT GFP vs humanized-ribosome RFP mutants, 24 h; active compounds read low; DMSO median 0, no signal -100;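 active = significant combined selectivity score with lowered wild-type GFP, culture density cut under 30%, mutant RFP and density less affected; inactive = any of these conditions unmet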
# Hits are given with their value; i = inactive; ? = inconclusive; nt = no result given; ! = not active in a repeat; [ ] = another dose, or the depositor's remark. Rows were chosen to be rich in hits. Some 3.1% of all compounds tested hit in one or more screens of this group.
SMILES,Cneo AK release,miR-122 sensor,E-sel inducer,DENV2 CPE rescue,Ecoli rRNA inh
Nc1c(/C=C2/C=CC(=O)C(O)=C2)c(=O)nc2sc(CC(=O)N3CCCC3)nn12,i,i,nt,i,i
COc1ccc(C(=O)C2CCCN(C(=O)c3noc4c3CCCC4)C2)c(C)c1 (centres undefined),i,i,i,nt,i
COc1ccc(-c2ccc([C@H]3[C@@H](CO)N4C(=O)CNC[C@@H]34)cc2)cc1,nt,nt,i,i,i
Cc1noc(C)c1S(=O)(=O)Nc1ccc2c(c1)C(=O)N([C@@H](C)CO)C[C@@H](C)[C@H](CN(C)S(=O)(=O)c1cn(C)cn1)OCCCC[C@@H](C)O2,i,i,nt,37,i
C[C@H](O)C#Cc1cnc2c(c1)C(=O)N([C@H](C)CO)C[C@H](C)[C@@H](CN(C)Cc1cccc(C(=O)O)c1)O2,i,i,i,i,i
O=C(O)c1cccc(S(=O)(=O)N(Cc2ccccc2)c2ccc(Cl)cc2)c1,i,i,i,i,-44
CS(=O)(=O)N1[C@@H]2Cn3c(ccc(-c4ccc(F)cc4)c3=O)[C@H]1[C@@H](C(=O)N1CCOCC1)[C@@H]2CO,i,nt,i,i,i
C[C@H]1CN([C@@H](C)CO)C(=O)c2cccc(NC(=O)C3CCOCC3)c2O[C@H]1CN(C)C(=O)Nc1ccc2c(c1)OCO2,i,i,i,37,i
CC(C)CC#Cc1ccc2c(c1)O[C@@H](CN(C)C)[C@@H](C)CN([C@@H](C)CO)S2(=O)=O,i,i,i,27,i
C[C@H]1CN([C@@H](C)CO)S(=O)(=O)c2ccc(C#CC(C)(C)O)cc2O[C@@H]1CN(C)C,i,i,i,?,i
CCCNC(=O)C[C@H]1CC[C@H]2[C@@H](COC[C@@H](O)CN2S(=O)(=O)c2ccccc2F)O1,i,i,i,i,i
Cc1ccc(-n2ncc3c(SCc4ccccn4)ncnc32)c(C)c1,nt,nt,nt,nt,-16
COc1cc(/C=N/NC(=O)COc2ccccc2[N+](=O)[O-])ccc1OC(=O)c1ccco1,nt,nt,nt,27,i
C[C@@H]1CN([C@@H](C)CO)C(=O)c2cccc(NC(=O)C3CC3)c2O[C@@H]1CN(C)CC1CCCCC1,i,i,i,i,i
Cc1ccc(C)c(C(Nc2ccccc2)c2ccc3ccc(C)nc3c2O)c1 (centres undefined),nt,nt,i,22.5,i
C[C@@H]1CN([C@H](C)CO)C(=O)c2cc(N(C)C)ccc2O[C@H]1CN(C)S(=O)(=O)c1cn(C)cn1,i,i,63,i,i
O=C1C2CC=CCC2C(=O)N1Cc1ccccc1 (centres undefined),i,i,nt,i,i
COc1cc(C(=O)OCCn2c(=O)c3c(ncn3CCN(C)C)n(C)c2=O)cc(OC)c1OC,i,nt,nt,25,i
CN1c2ccc(Br)cc2[C@H]2[C@H](CCN2S(=O)(=O)c2cccc(F)c2)[C@H]1CO,i,i,i,118,i
Clc1ccccc1N1CCN(Cc2c[nH]c3ccccc23)CC1,i,i,nt,i,-45
COc1ccc2c3c(n(C)c2c1)[C@H](CO)N(C(=O)c1cnccn1)CC31CN(C(=O)c2ccncc2)C1,nt,nt,i,i,i
CCc1ccc(NS(=O)(=O)c2ccc(OC)c3ncccc23)cc1,i,173.2,nt,i,i
COc1cccc(NC(=O)C[C@H]2CC[C@@H]3[C@H](COc4ccc(NC(=O)C5CCCC5)cc4C(=O)N3C)O2)c1,nt,nt,nt,nt,i
COc1ccc2c3c([nH]c2c1)[C@@H](CO)N(C(=O)NC1CCCC1)CC31CCN(C(=O)Nc2cccc(F)c2)CC1,nt,nt,i,i,i
CCOc1ccccc1N1CCN(C(=O)c2c(C)noc2C)CC1,i,i,nt,nt,nt
SMILES,Cneo AK release,miR-122 sensor,E-sel inducer,DENV2 CPE rescue,Ecoli rRNA inh
O=C1NC[C@H](CCCCN2C[C@H](Cc3ccccc3)N(CCc3ccc(O)cc3)C(=O)C2=O)N(CC2CCCCC2)C1=O,nt,nt,i,i,-30
COc1ccccc1/C=C/C(=O)NCC(=O)N/N=C/c1ccccc1,nt,nt,nt,i,i
COc1ccc(NC(=O)Cc2cccc(F)c2)cc1S(=O)(=O)Nc1ccccc1Cl,i,332,i,i,i
CN1C(=O)c2cc(NC(=O)c3cnccn3)ccc2OC[C@@H]2O[C@H](CC(=O)NCC3CC3)CC[C@@H]21,nt,nt,i,i,i
O=C(C[n+]1cccc(CNC(=O)c2ccc(OC(F)F)cc2)c1)Nc1ccc(F)cc1,nt,nt,i,i,-19
COc1ccc(NC(=O)N(C)C[C@H]2OCCCC[C@@H](C)Oc3ccc(N(C)C)cc3C(=O)N([C@H](C)CO)C[C@H]2C)cc1,112,i,i,i,i
COc1ccc(NC(=O)N(C)C[C@H]2Oc3ccc(NS(=O)(=O)c4c(C)noc4C)cc3C(=O)N([C@@H](C)CO)C[C@@H]2C)cc1,i,i,i,i,i
CCCNC(=O)C[C@@H]1CC[C@@H]2[C@@H](COc3ccc(NC(=O)c4ccc(Cl)cc4)cc3C(=O)N2C)O1,i,i,i,i,i
COC(=O)c1c(C(=O)OC)c(-c2ccc(C)cc2)n2c1CCC2,i,i,nt,nt,nt
CCOc1cc(C)c(Cl)cc1S(=O)(=O)NCc1ccco1,i,116.4,nt,nt,nt
CSc1cccc(NC(=O)c2ccc(CN3CCc4ccccc4C3)cc2)c1,i,i,nt,i,-23.2
Cc1coc2cc3oc(=O)c(Cc4ccccc4)c(C)c3cc12,nt,nt,i,i,-22
CC1(C)OC(=O)C2=C(C[C@@H](C3CCCCC3)O[C@H]2c2ccc(F)cc2)O1,i,i,i,55,i
COCC(=O)N1[C@H](CO)[C@@H](c2ccc(-c3cccc(OC)c3)cc2)C12CN(C(C)=O)C2,nt,nt,i,28,i
Cc1noc(C)c1S(=O)(=O)Nc1ccc2c(c1)C(=O)N([C@H](C)CO)C[C@H](C)[C@@H](CN(C)C(=O)NC(C)C)OCCCC[C@H](C)O2,i,i,nt,24,i
COC(=O)c1cc(C)sc1NC(=O)C1CC(=O)NN1Cc1ccccc1 (centres undefined),nt,nt,nt,i,-31.9
Cc1ccc(OCCOc2cccc3ccc(C)nc23)c([N+](=O)[O-])c1,i,i,i,i,-21
C[C@@H]1CN([C@H](C)CO)C(=O)c2cccc(NC(=O)C3CC3)c2O[C@H]1CN(C)Cc1ccc(C(=O)O)cc1,97,i,i,nt,i
CN(Cc1ccccc1)C(=O)c1cccc(NC(=O)Cc2ccc(NC(=O)C3CCCN(C(=O)CCc4ccccc4)C3)cc2)c1 (centres undefined),i,i,i,64,i
CCOc1ccc(NC(=O)C2CC(=O)N(CCc3ccccc3)C2)cc1OC (centres undefined),i,i,nt,89,i
COc1cc(NS(=O)(=O)c2ccc3c(c2)NC(=O)CO3)cc(OC)c1,i,i,i,i,i
O=C(Nc1ccccc1)N[C@@H]1CC[C@@H](CCn2cc(-c3ccccc3F)nn2)O[C@H]1CO,nt,nt,i,i,i
C[C@@H]1CN([C@H](C)CO)S(=O)(=O)c2ccc(-c3cccc(C#N)c3)cc2O[C@H]1CN(C)C,i,i,i,i,i
CCOC(=O)c1cnc(-n2nc(C)cc2C)nc1Nc1ccc(OC)cc1,i,i,nt,nt,nt
